For test [1], the system named is Tyrosine-protein kinase ABL1 (Homo sapiens), P00519 [F317L]. The experiment in a line: Binding affinity to human phosphorylated ABL1 F317L mutant (S229 to K512 residues) expressed in mammalian expression system assessed as remaining unbound target protein level at 1000 nM by Kinomescan method relative to control. In outline:
(§1)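 Single-point competition binding screen across a panel of 468 kinases and mutants, with the inhibitor at 1 μM. Binding is read out as percent of a DMSO control, and targets below 1 percent control were classed as strong binders.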

Test [2] has as its target Activin receptor type-2B (Homo sapiens) (UniProt Q13705). The experiment in a line: Binding affinity to wild-type human ACVR2B (H169 to D504 residues) expressed in bacterial expression system assessed as remaining unbound target protein level at 1000 nM by Kinomescan method relative to control. Put shortly:
as §1

Test [3] deals with NUAK family SNF1-like kinase 1 (Homo sapiens) (UniProt O60285). The test can be described thus: Binding affinity to wild-type human partial length ARK5 (E25 to I332 residues) expressed in bacterial expression system assessed as remaining unbound target protein level at 1000 nM by Kinomescan method relative to control. In outline: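 Profiled in a KINOMEscan binding panel with the inhibitor at a single concentration of 1 μM. Binding to each kinase was read out as percent of control, relative to a DMSO control. Strong binders were defined as those with a percent control value below 1.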
Sequence of NUAK family SNF1-like kinase 1 (Homo sapiens) (O60285 whole entry, the tested form may be a part): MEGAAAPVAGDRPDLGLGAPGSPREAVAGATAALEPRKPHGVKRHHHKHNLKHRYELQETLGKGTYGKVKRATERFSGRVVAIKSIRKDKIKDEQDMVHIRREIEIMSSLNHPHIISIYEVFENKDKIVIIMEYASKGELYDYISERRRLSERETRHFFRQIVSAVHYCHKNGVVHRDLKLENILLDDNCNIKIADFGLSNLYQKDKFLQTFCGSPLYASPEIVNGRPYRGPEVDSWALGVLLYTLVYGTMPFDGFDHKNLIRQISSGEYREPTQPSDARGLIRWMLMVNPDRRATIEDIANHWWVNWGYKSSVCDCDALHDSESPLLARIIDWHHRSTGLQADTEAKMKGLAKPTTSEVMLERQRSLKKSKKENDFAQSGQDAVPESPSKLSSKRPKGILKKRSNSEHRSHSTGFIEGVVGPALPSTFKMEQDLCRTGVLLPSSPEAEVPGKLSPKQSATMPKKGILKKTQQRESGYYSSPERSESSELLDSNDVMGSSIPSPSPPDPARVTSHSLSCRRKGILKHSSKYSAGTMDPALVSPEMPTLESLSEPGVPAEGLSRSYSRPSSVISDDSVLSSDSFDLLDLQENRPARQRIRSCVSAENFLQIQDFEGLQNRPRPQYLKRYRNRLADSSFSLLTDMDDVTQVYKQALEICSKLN

Test [4] addresses Calcium/calmodulin-dependent protein kinase kinase 1 (Homo sapiens) (UniProt Q8N5S9). The experiment in a line: Binding affinity to wild-type human partial length CAMKK1 (R65 to E414 residues) expressed in bacterial expression system assessed as remaining unbound target protein level at 1000 nM by Kinomescan method relative to control.
Test [5] deals with Peripheral plasma membrane protein CASK (Homo sapiens) (UniProt O14936). The test can be described thus: Binding affinity to wild-type human partial length CASK (M1 to H315 residues) expressed in mammalian expression system assessed as remaining unbound target protein level at 1000 nM by Kinomescan method relative to control. Put shortly:
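KINOMEscan competition binding profile across a panel of 468 kinases and mutants, with the inhibitor tested at a single concentration of 1 μM. Binding is reported as percent of control, meaning signal relative to a DMSO control.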

For test [6], the target named is Receptor tyrosine-protein kinase erbB-2 (Homo sapiens) (UniProt P04626). The test can be described thus: Binding affinity to wild-type human partial length ERBB2 (K646 to V1225 residues) expressed in mammalian expression system assessed as remaining unbound target protein level at 1000 nM by Kinomescan method relative to control.
Test [7] has as its target Mitogen-activated protein kinase 3 (Homo sapiens) (UniProt P27361). The test can be described thus: Binding affinity to wild-type human full length ERK1 (M1 to P379 residues) expressed in bacterial expression system assessed as remaining unbound target protein level at 1000 nM by Kinomescan method relative to control. In outline: as §1
In test [8] the target is Hormonally up-regulated neu tumor-associated kinase (Homo sapiens) (UniProt P57058). The experiment in a line: Binding affinity to wild-type human partial length HUNK (A31 to K354 residues) expressed in bacterial expression system assessed as remaining unbound target protein level at 1000 nM by Kinomescan method relative to control. Put shortly:
(§2)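 KINOMEscan binding panel of 468 kinases/mutants. Inhibitor was tested at a single concentration of 1 μM. Binding is reported as percent of control, defined relative to a DMSO control.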

The target of test [9] is Inhibitor of nuclear factor kappa-B kinase subunit alpha (Homo sapiens) (UniProt O15111). The test can be described thus: Binding affinity to wild-type human full length IKK-alpha (M1 to E745 residues) expressed in mammalian expression system assessed as remaining unbound target protein level at 1000 nM by Kinomescan method relative to control. In outline: as §1
Sequence of Inhibitor of nuclear factor kappa-B kinase subunit alpha (Homo sapiens) (O15111 whole entry, the tested form may be a part): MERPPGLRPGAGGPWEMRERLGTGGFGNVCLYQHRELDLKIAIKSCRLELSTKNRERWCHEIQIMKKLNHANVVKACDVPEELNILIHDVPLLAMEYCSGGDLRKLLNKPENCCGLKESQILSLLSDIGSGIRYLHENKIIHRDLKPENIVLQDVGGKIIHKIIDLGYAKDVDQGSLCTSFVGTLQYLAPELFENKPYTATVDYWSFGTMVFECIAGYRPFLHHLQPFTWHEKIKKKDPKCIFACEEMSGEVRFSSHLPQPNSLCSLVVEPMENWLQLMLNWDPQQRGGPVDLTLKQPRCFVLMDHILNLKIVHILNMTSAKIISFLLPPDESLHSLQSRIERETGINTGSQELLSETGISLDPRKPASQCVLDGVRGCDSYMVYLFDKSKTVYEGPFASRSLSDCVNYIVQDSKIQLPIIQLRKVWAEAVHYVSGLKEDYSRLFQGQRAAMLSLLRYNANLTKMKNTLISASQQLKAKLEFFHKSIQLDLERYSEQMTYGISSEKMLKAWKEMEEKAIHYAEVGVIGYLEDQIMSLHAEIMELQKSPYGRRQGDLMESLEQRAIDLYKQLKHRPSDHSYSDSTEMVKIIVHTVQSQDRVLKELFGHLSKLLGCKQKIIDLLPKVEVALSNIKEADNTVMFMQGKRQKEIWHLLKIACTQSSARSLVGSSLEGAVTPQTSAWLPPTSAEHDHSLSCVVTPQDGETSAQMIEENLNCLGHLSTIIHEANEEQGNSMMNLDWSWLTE
The target in test [10] is Mitogen-activated protein kinase kinase kinase 4 (Homo sapiens) (UniProt Q9Y6R4). The test can be described thus: Binding affinity to wild-type human partial length MAP3K4 (G1319 to E1608 residues) expressed in bacterial expression system assessed as remaining unbound target protein level at 1000 nM by Kinomescan method relative to control.
Sequence of Mitogen-activated protein kinase kinase kinase 4 (Homo sapiens) (Q9Y6R4 whole entry, the tested form may be a part): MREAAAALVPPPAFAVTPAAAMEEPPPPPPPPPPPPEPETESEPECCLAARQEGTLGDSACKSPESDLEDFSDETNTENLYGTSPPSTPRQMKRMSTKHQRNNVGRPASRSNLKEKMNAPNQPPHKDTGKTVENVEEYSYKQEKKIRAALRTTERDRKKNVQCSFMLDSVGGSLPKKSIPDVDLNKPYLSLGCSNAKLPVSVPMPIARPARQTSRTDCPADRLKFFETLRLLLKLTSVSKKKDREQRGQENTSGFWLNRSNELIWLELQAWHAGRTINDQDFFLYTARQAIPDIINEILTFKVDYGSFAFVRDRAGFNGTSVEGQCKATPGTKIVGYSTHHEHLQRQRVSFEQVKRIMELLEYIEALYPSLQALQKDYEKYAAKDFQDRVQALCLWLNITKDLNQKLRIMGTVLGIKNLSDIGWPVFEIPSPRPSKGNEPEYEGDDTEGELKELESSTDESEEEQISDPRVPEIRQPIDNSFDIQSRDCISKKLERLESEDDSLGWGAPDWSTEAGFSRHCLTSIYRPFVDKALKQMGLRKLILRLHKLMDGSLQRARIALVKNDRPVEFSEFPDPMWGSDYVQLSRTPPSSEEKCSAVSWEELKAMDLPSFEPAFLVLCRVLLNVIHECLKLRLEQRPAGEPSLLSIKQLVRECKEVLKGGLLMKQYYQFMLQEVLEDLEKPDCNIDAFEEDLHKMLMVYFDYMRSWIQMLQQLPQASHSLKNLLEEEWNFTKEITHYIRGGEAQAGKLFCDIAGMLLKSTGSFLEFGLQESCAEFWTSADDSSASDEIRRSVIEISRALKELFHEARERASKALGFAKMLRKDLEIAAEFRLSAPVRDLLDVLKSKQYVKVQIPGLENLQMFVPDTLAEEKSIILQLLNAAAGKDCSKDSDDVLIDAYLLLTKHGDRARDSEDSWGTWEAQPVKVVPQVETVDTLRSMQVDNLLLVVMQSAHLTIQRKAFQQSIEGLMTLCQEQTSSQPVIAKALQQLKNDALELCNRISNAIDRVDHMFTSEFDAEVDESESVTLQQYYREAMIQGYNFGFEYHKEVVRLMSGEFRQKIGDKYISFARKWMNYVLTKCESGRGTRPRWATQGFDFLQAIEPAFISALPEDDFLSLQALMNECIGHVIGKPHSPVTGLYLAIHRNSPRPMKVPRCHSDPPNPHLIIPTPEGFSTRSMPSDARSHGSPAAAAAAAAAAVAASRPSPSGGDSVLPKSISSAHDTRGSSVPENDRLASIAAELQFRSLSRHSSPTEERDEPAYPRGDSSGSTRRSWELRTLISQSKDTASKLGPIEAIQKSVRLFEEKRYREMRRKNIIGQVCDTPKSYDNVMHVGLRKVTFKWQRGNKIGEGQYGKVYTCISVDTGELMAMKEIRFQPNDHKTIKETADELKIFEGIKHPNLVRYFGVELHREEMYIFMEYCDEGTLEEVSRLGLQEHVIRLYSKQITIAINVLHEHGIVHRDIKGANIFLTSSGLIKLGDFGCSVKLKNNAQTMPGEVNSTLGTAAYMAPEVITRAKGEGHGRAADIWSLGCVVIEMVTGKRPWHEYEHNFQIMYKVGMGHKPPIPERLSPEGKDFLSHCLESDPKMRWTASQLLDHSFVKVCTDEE
For test [11], the target named is Serine/threonine-protein kinase Nek3 (Homo sapiens) (UniProt P51956). The test can be described thus: Binding affinity to wild-type human full length NEK3 (M1 to R506 residues) expressed in mammalian expression system assessed as remaining unbound target protein level at 1000 nM by Kinomescan method relative to control. In outline:
as §1

Test [12] deals with Serine/threonine-protein kinase PAK 4 (Homo sapiens) (UniProt O96013). The test can be described thus: Binding affinity to wild-type human partial length PAK4 (Q144 to R438 residues) expressed in bacterial expression system assessed as remaining unbound target protein level at 1000 nM by Kinomescan method relative to control. In outline:
as §2

Test [13] deals with Phosphatidylinositol 4,5-bisphosphate 3-kinase catalytic subunit alpha isoform (Homo sapiens), P42336 [E542K]. The test can be described thus: Binding affinity to human partial length PIK3CA E542K mutant (R108 to N1068 residues) expressed in mammalian expression system assessed as remaining unbound target protein level at 1000 nM by Kinomescan method relative to control. In outline:
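KINOMEscan competition-binding profiling across the panel of 468 kinases and mutants, with inhibitor tested at 1 μM. Binding is expressed as percent of control, with DMSO as the reference control.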

Test [14] has as its target Protein kinase C delta type (Homo sapiens) (UniProt Q05655). The test can be described thus: Binding affinity to wild-type human partial length PRKCD (Q328 to D676 residues) expressed in bacterial expression system assessed as remaining unbound target protein level at 1000 nM by Kinomescan method relative to control.
Test [15] has as its target Serine/threonine-protein kinase SBK1 (Homo sapiens) (UniProt Q52WX2). The test can be described thus: Binding affinity to wild-type human partial length SBK1 (P23 to P348 residues) expressed in mammalian expression system assessed as remaining unbound target protein level at 1000 nM by Kinomescan method relative to control.
Test [16] addresses Serine/threonine-protein kinase TAO3 (Homo sapiens) (UniProt Q9H2K8). The experiment in a line: Binding affinity to wild-type human partial length TAOK3 (M1 to T316 residues) expressed in mammalian expression system assessed as remaining unbound target protein level at 1000 nM by Kinomescan method relative to control.
The target of test [17] is Non-receptor tyrosine-protein kinase TYK2 (Homo sapiens) (UniProt P29597). The test can be described thus: Binding affinity to wild-type human partial length TYK2 JH2 pseudokinase domain (G556 to D888 residues) expressed in mammalian expression system assessed as remaining unbound target protein level at 1000 nM by Kinomescan method relative to control.
The target in test [18] is Serine/threonine-protein kinase ULK2 (Homo sapiens) (UniProt Q8IYT8). The experiment in a line: Binding affinity to wild-type human partial length ULK2 (M1 to S301 residues) expressed in mammalian expression system assessed as remaining unbound target protein level at 1000 nM by Kinomescan method relative to control.
For test [19], the target named is Serine/threonine-protein kinase WNK2 (Homo sapiens) (UniProt Q9Y3S1). The test can be described thus: Binding affinity to wild-type human partial length WNK2 (V47 to D482 residues) expressed in mammalian expression system assessed as remaining unbound target protein level at 1000 nM by Kinomescan method relative to control.
The target in test [20] is CDK9/cyclin T1 (Homo sapiens, UniProt P50750). The test can be described thus: Inhibition of recombinant full length His-tagged human CDK9/CyclinT1 expressed in baculovirus expression system.
The species named for test [21] is Homo sapiens. The test can be described thus: Selectivity ratio of IC50 for recombinant GST-tagged inactive state of human CDK11 to IC50 for recombinant full length His-tagged human CDK9/CyclinT1.

Each structure is given as a SMILES string.

Sequence of Phosphatidylinositol 4,5-bisphosphate 3-kinase catalytic subunit alpha isoform (Homo sapiens), P42336 [E542K] (P42336 whole entry E542K, the tested form may be a part, canonical isoform): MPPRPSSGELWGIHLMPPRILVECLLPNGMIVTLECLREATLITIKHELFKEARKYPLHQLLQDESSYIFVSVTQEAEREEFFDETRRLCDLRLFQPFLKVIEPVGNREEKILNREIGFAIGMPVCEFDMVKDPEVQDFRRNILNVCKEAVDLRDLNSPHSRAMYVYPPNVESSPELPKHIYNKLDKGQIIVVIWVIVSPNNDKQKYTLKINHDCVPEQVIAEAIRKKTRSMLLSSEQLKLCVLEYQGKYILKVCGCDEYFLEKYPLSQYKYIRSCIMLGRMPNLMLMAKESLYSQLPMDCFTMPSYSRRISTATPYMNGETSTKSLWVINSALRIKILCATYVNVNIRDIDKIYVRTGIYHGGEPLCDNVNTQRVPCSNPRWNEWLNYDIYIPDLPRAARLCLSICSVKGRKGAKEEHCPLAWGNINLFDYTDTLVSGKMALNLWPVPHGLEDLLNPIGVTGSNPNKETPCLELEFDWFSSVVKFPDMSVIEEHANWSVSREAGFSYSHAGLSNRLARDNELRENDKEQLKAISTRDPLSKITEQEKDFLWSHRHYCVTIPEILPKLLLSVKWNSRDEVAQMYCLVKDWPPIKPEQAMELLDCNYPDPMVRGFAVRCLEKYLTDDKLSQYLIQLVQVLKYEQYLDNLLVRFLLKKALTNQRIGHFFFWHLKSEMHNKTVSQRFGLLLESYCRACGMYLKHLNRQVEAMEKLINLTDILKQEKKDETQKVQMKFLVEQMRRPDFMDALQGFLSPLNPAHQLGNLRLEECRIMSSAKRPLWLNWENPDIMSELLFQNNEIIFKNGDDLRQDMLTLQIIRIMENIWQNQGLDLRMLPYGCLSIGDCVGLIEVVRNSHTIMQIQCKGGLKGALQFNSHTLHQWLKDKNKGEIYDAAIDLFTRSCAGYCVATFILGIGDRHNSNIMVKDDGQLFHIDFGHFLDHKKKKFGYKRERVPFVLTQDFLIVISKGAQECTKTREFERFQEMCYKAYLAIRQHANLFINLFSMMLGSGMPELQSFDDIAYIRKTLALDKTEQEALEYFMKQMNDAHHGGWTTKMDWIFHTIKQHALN
Sequence of Serine/threonine-protein kinase TAO3 (Homo sapiens) (Q9H2K8 whole entry, the tested form may be a part): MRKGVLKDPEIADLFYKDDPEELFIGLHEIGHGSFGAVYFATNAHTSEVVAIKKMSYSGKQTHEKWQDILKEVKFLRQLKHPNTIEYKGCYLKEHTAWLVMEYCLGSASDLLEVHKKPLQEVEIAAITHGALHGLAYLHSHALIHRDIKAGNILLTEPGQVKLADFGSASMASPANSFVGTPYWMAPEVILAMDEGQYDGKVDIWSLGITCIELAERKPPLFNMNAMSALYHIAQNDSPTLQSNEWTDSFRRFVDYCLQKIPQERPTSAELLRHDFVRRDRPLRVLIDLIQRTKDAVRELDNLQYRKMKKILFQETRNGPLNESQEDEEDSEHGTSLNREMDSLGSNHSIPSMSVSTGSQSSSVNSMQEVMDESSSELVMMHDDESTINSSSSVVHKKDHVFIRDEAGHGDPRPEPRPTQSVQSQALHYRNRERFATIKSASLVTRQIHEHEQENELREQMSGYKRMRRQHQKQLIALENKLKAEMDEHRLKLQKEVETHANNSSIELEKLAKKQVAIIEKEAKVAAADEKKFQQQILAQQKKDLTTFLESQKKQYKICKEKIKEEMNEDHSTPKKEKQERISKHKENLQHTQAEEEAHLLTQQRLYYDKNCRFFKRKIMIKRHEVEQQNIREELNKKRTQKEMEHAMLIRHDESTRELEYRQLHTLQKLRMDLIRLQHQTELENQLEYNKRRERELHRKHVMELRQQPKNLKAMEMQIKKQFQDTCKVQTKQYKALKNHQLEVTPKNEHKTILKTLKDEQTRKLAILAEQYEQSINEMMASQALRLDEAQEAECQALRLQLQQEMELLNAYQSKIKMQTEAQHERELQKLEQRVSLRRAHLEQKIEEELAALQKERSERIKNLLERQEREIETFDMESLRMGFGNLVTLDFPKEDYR

By IC50 is commonly meant the concentration needed to halve the response being measured. On to `COCCN[C@H]1CC[C@H](Nc2cc(-c3csc(NCC4(C#N)CCOCC4)n3)c(Cl)cn2)CC1`, for which the Activity in [1] turned out to be 100%; in [2], 98%; in test [3], 100%; in test [4], 84%; in [5], 81%; in [6] it was 97%. The Activity in test [7] was 90%; in [8], 81%; in [9] it was 89%; in test [10] it was 89%; in test [11], 100%; in test [12] it was 91%. The Activity in test [13] stood at 96%; in test [14], 91%; in test [15], 75%; in test [16], 15%; in test [17], 100%; in [18] it was 100%. For the same compound, the Activity in test [19] was found to be 92%. In addition, the IC50 in test [20] was determined as 1 nM. In addition, the Ratio IC50 in test [21] was greater than 1000.

These data come from ChEMBL document CHEMBL4261600 (Eur J Med Chem, 2018).
